Measured values taken from ChEMBL document CHEMBL1122018, “Synthesis and orexigenic activity of some 1-methyl-4-piperidylidene-Substituted pyrrolo[2,1-g][3] benzazepine and dibenzocycloheptene derivatives” (1982).

Key:
Assay type in all cases: functional
[1] = system: Felis catus; assay: Average food consumed at the dose of 0.063 mg/kg (po) using 10 cats per dose level at 60 min (control day/ test day); 18/98
[2] = system: Felis catus; assay: Average food consumed at the dose of 0.25 mg/kg (po) using 10 cats per dose level at 180 min (control day/ test day); 25/236
[3] = system: Felis catus; assay: Average food consumed at the dose of 0.25 mg/kg (po) using 10 cats per dose level at 180 min (control day/ test day); 30/169
[4] = system: Felis catus; assay: Average food consumed at the dose of 0.25 mg/kg (po) using 10 cats per dose level at 180 min (control day/ test day); 41/138
[5] = system: Felis catus; assay: Average food consumed at the dose of 0.063 mg/kg (po) using 10 cats per dose level at 30 min (control day/ test day); 17/57
[6] = system: Felis catus; assay: Average food consumed at the dose of 0.50 mg/kg (po) using 10 cats per dose level at 30 min (control day/ test day); 13/68; details: dose 0.5 mg/kg
How it was run: (§1)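 Cats given test compound suspended in 1% methylcellulose, or 1% methylcellulose placebo, by gavage 30 min before a preweighed test meal. Food was offered in surplus for 3 h, and intake was found by reweighing at 30, 60 and 180 min. Ten cats per dose, each dosed no more than once weekly. Test-day intake was compared with the preceding control day by two-tailed paired t test (p < 0.05); values are mean ± SD.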

[7] = system: Felis catus; assay: Average food consumed at the dose of 0.50 mg/kg (po) using 10 cats per dose level at 30 min (control day/ test day); 30/147; details: dose 0.5 mg/kg; how it was run: as §1
[8] = system: Felis catus; assay: Average food consumed at the dose of 0.50 mg/kg (po) using 10 cats per dose level at 30 min (control day/ test day); 35/108; details: dose 0.5 mg/kg; how it was run: as §1
[9] = system: Felis catus; assay: Average food consumed at the dose of 0.50 mg/kg (po) using 10 cats per dose level at 60 min (control day/ test day); 19/96; details: dose 0.5 mg/kg; how it was run: as §1
[10] = system: Felis catus; assay: Average food consumed at the dose of 0.50 mg/kg (po) using 10 cats per dose level at 60 min (control day/ test day); 33/124; details: dose 0.5 mg/kg; how it was run: as §1
[11] = system: Felis catus; assay: Average food consumed at the dose of 0.50 mg/kg (po) using 10 cats per dose level at 60 min (control day/ test day); 34/203; details: dose 0.5 mg/kg; how it was run: as §1
[12] = system: Felis catus; assay: Average food consumed at the dose of 0.031 mg/kg (po) using 10 cats per dose level at 180 min (control day/ test day); 27/159
[13] = system: Felis catus; assay: Average food consumed at the dose of 0.031 mg/kg (po) using 10 cats per dose level at 30 min (control day/ test day); 20/55
[14] = system: Felis catus; assay: Average food consumed at the dose of 0.031 mg/kg (po) using 10 cats per dose level at 60 min (control day/ test day); 17/79
[15] = system: Felis catus; assay: Average food consumed at the dose of 0.063 mg/kg (po) using 10 cats per dose level at 180 min (control day/ test day); 17/166
[16] = system: Felis catus; assay: Average food consumed at the dose of 0.50 mg/kg (po) using 10 cats per dose level at 180 min (control day/ test day); 34/273; details: dose 0.5 mg/kg; how it was run: as §1
[17] = system: Felis catus; assay: Average food consumed at the dose of 0.50 mg/kg (po) using 10 cats per dose level at 180 min (control day/ test day); 36/188; details: dose 0.5 mg/kg; how it was run: as §1
[18] = system: Felis catus; assay: Average food consumed at the dose of 0.25 mg/kg (po) using 10 cats per dose level at 30 min (control day/ test day); 24/129
[19] = system: Felis catus; assay: Average food consumed at the dose of 0.25 mg/kg (po) using 10 cats per dose level at 30 min (control day/ test day); 32/66; how it was run: as §1
[20] = system: Felis catus; assay: Average food consumed at the dose of 0.50 mg/kg (po) using 10 cats per dose level at 180 min (control day/ test day); 16/141; details: dose 0.5 mg/kg; how it was run: as §1
[21] = system: Felis catus; assay: Average food consumed at the dose of 0.25 mg/kg (po) using 10 cats per dose level at 60 min (control day/ test day); 25/109; how it was run: as §1
[22] = system: Felis catus; assay: Average food consumed at the dose of 0.25 mg/kg (po) using 10 cats per dose level at 60 min (control day/ test day); 31/179; how it was run: as §1
[23] = system: Felis catus; assay: Average food consumed at the dose of 0.25 mg/kg (po) using 10 cats per dose level at 60 min (control day/ test day); 31/66; how it was run: as §1
[24] = system: Felis catus; assay: Average food consumed at the dose of 0.25 mg/kg (po) using 10 cats per dose level at 30 min (control day/ test day); 17/76

CN1CCC(=C2c3ccccc3C=Cc3ccc(C(=O)O)cc32)CC1
Average consumed [1]: 94 g | Average consumed [2]: 191 g | Average consumed [3]: 133 g | Average consumed [4]: 137 g | Average consumed [5]: 68 g | Average consumed [6]: 71 g | Average consumed [7]: 116 g | Average consumed [8]: 72 g | Average consumed [9]: 94 g | Average consumed [10]: 102 g | Average consumed [11]: 160 g | Average consumed [12]: 157 g | Average consumed [13]: 68 g | Average consumed [14]: 95 g | Average consumed [15]: 159 g | Average consumed [16]: 219 g | Average consumed [17]: 149 g | Average consumed [18]: 108 g | Average consumed [19]: 68 g | Average consumed [20]: 125 g | Average consumed [21]: 90 g | Average consumed [22]: 147 g | Average consumed [23]: 86 g | Average consumed [24]: 62 g
